The source made the active and inactive calls. No cut-off for these calls is given here.
Columns and labels:
Oryctolagus cuniculus [1] = species on record: Oryctolagus cuniculus; assay: Antisecretory effect in isolated rabbit gastric glands as measured by aminopyrine uptake; no effect, 1E-4M concentration; type: functional; details: Stomach
Procedure, shortened: (§1)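 Gastric glands from male New Zealand rabbits (1.5-2.0 kg), isolated by collagenase digestion at 37 °C, pH 7.4. Incubated with compound 45 min at 37 °C with vigorous shaking. Pellet and supernatant radioactivity counted by liquid scintillation. ID50 from at least six doses, duplicate at each dose.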

[2] = molecular target: Potassium-transporting ATPase (Sus scrofa, UniProt P19156); assay: (§2) Activity was evaluated by measuring the inhibition of isolated hog H+/K+ ATPase; type: protein-complex assay
Procedure, shortened: (§3)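 Hog fundic mucosa microsomes. Vesicles (30 μg) preincubated with compound at 37 °C in 40 mM Tris-acetate pH 7.4, 7 mM NH4Cl, with or without KCl. Reaction started with 2 mM ATP (final), run 10 min at 37 °C, stopped with cold TCA plus charcoal. Released inorganic phosphate measured colorimetrically. IC50 from dose-response, mean of triplicates.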

[3] = molecular target: T1, Potassium-transporting ATPase (Rattus norvegicus) (UniProt P09626+P18598); assay: Activity was evaluated by measuring the inhibition of isolated rat H+/K+ ATPase at 10 mg/kg; type: organism-based; design: dose 10 mg/kg
Procedure, shortened: (§4)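 Male Sprague-Dawley rats (~230 g), fasted 16 h without food or water in restraining cages. Compound in 1 mL isotonic saline with 25% ethanol, given sc or by gavage. Killed 3 h later. Fundic mucosa pooled from four rats per treatment, homogenized, microsomes isolated at 170000g. K+-stimulated ATPase assayed as for hog enzyme. ED50 from at least five doses, each in triplicate.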

Oryctolagus cuniculus [4] = species on record: Oryctolagus cuniculus; assay: Antisecretory effect in isolated rabbit gastric glands as measured by aminopyrine uptake; type: functional, Stomach; procedure, shortened: as §1
[5] = molecular target: T1, Potassium-transporting ATPase (Rattus norvegicus); assay: Inhibition of isolated rat H+/K+ ATPase.; type: protein-complex assay; procedure, shortened: as §4
[6] = molecular target: T1, Potassium-transporting ATPase (Rattus norvegicus); assay: Inhibition of isolated rat H+/K+ ATPase at 10 mg/kg; Inactive; type: functional, organism-based; design: dose 10 mg/kg; procedure, shortened: as §4
[7] = molecular target: T1, Potassium-transporting ATPase (Rattus norvegicus); assay: Inhibitory activity was evaluated by measuring the inhibition of isolated rat H+/K+ ATPase at a concentration of 10 mg/kg; type: organism-based; design: dose 10 mg/kg; procedure, shortened: as §4
Rattus norvegicus = assay: Inhibition of acid secretion was determined by the compound administered subcutaneously in rats; type: functional; details: sc
Procedure, shortened: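 Pylorus-ligated (Shay) rats: female Upjohn or Charles River rats fasted 24 h, water withheld the last 18 h. Compound given once sc. Pylorus ligated under ether, then 10 mL saline sc. Gastric juice acidity titrated with 0.1 M NaOH as output (mequiv/2 or 3 h). Usually 12 controls and 5-6 rats per dose.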

[8] = molecular target: T2, Potassium-transporting ATPase (Sus scrofa, UniProt P18434+P19156); assay: Activity was evaluated by measuring the inhibition of isolated hog H+/K+ ATPase; No effect; type: protein-complex assay; procedure, shortened: as §3
[9] = molecular target: T3, Potassium-transporting ATPase (Sus scrofa) (UniProt P18434+P19156); assay: Activity was evaluated by measuring the inhibition of isolated hog H+/K+ ATPase at concentration of 5E-4; type: protein-complex assay; procedure, shortened: as §3
[10] = molecular target: T2, Potassium-transporting ATPase; assay: Activity was evaluated by measuring the inhibition of isolated hog H+/K+ ATPase; No effect at 5E-4; type: protein-complex assay; procedure, shortened: as §3
[11] = molecular target: T1, Potassium-transporting ATPase (Rattus norvegicus); assay: Activity was evaluated by measuring the inhibition of isolated rat H+/K+ ATPase; no effect, 10 mg/kg sc
Oryctolagus cuniculus [12] = species on record: Oryctolagus cuniculus; assay: Antisecretory effect in isolated rabbit gastric glands as measured by aminopyrine uptake; Inactive, 1E-4M concentration; type: functional; details: Stomach; procedure, shortened: as §1
[13] = molecular target: T3, Potassium-transporting ATPase (Sus scrofa); assay: as §2; type: protein-complex assay; details: concentration not given here; procedure, shortened: as §3
[14] = test system: Potassium-transporting ATPase (Rattus norvegicus); assay: Activity was evaluated by measuring the inhibition of isolated rat H+/K+ ATPase at 10 mg/kg; Inactive
[15] = molecular target: T1, Potassium-transporting ATPase (Rattus norvegicus); assay: Activity was evaluated by measuring the inhibition of isolated rat H+/K+ ATPase, sc; type: protein-complex assay; procedure, shortened: as §4
[16] = molecular target: T1, Potassium-transporting ATPase (Rattus norvegicus); assay: Activity administered subcutaneously was evaluated by measuring the inhibition of isolated rat H+/K+ ATPase; type: protein-complex assay; procedure, shortened: as §4

Chain of Potassium-transporting ATPase (Sus scrofa, UniProt P19156) (P18434 whole entry): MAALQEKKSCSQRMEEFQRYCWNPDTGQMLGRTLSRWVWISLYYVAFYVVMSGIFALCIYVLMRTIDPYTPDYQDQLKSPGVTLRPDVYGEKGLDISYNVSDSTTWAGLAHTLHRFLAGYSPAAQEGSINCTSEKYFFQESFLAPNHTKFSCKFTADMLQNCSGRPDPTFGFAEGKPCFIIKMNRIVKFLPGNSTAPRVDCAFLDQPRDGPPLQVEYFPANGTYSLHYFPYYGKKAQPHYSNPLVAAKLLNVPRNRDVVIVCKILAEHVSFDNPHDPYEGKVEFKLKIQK
Chain of Potassium-transporting ATPase (Sus scrofa, UniProt P19156) (P19156 whole entry): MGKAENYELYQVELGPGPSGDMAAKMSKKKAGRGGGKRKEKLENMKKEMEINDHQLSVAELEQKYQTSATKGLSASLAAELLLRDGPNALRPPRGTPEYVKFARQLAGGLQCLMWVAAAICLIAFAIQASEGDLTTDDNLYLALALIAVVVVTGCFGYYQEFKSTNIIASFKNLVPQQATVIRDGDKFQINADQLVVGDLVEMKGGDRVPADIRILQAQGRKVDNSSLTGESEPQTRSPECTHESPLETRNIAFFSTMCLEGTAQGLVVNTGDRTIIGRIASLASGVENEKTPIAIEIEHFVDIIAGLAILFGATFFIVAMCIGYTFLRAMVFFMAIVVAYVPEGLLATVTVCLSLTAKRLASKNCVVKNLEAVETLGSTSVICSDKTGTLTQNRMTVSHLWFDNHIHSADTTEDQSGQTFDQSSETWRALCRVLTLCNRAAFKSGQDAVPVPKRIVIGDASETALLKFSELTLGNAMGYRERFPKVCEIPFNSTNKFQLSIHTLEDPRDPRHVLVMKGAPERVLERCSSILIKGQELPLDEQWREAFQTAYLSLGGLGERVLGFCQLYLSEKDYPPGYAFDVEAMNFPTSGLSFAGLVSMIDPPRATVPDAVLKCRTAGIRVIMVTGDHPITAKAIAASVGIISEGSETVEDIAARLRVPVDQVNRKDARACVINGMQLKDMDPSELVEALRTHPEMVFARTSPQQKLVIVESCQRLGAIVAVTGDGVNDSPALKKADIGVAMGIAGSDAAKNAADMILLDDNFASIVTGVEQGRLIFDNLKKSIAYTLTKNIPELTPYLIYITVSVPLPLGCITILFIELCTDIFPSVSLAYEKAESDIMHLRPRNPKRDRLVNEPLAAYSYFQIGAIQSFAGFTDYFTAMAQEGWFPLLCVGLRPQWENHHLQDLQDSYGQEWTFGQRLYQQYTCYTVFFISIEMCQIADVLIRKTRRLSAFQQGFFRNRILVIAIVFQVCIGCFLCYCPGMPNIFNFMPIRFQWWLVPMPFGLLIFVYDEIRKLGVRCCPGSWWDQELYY
T2 sequence (P18434 whole entry): as the sequence (P18434 whole entry) above
T2 sequence (P19156 whole entry): as the sequence (P19156 whole entry) above

IC50 [2] [µM]	ED50 [5] [mg/kg]	SMILES	ID50 (Oryctolagus cuniculus [4]) [M]	further results
500	1	COc1c(C)cnc(C[S+]([O-])c2nc3ccccc3n2COC(C)=O)c1C (stereo not given)	2e-07	–
400	–	CC(OC(=O)c1ccccc1)n1c([S+]([O-])Cc2ccccn2)nc2ccccc21 (stereo in doubt; 29a) [listing 1 of 2 here]	4e-05	–
–	4	CC(C)C(=O)OCn1c([S+]([O-])Cc2ccccn2)nc2ccccc21 (stereo not given)	3e-05	–
–	4	[O-][S+](Cc1ccccn1)c1nc2ccccc2[nH]1 (stereo not given) [TIMOPRAZOLE]	2e-05	inhibition [13]: 27%; ED50 (Rattus norvegicus): 2.5 mg/kg
–	6	CC(C)COC(=O)OCn1c([S+]([O-])Cc2ccccn2)nc2ccccc21 (stereo not given)	2e-05	–
–	7	COC(=O)CCC(=O)OCn1c([S+]([O-])Cc2ccccn2)nc2ccccc21 (stereo not given)	2e-05	–
–	9	CCCCCCCC(=O)OCn1c([S+]([O-])Cc2ccccn2)nc2ccccc21 (stereo not given)	2e-05	–
1000	–	CCOC(C)n1c([S+]([O-])Cc2ccccn2)nc2ccccc21 (stereo not given)	–	ED50 [15]: 5 mg/kg; ID50 (Oryctolagus cuniculus [4]; Stomach): inactive
8	–	CC(=O)OCn1c([S+]([O-])Cc2ccccn2)nc2ccccc21 (stereo not given)	0.0001	ED50 [16]: 5 mg/kg
400	2	CCSc1ccnc(C[S+]([O-])c2nc3ccccc3n2COC(C)=O)c1C (stereo not given)	3e-07	–

Further lines, the compound ahead of its results:

SMILES	IC50 [2] [µM]	ED50 [5] [mg/kg]	ID50 (Oryctolagus cuniculus [4]) [M]	further results
CC(=O)OC(C)n1c([S+]([O-])Cc2ccccn2)nc2ccccc21 (stereo in doubt; 18b)	–	–	–	ID50 (Oryctolagus cuniculus [1]): inactive
CCSc1ccnc(C[S+]([O-])c2nc3ccccc3n2C(=O)OCc2ccccc2)c1C (stereo not given)	20	–	1.5e-06	inhibition [3]: 40%
COc1c(C)cnc(C[S+]([O-])c2nc3ccccc3n2C(C)OC(C)=O)c1C (stereo not given)	1500	< 1	4e-07	–
CCSc1ccnc(C[S+]([O-])c2nc3ccccc3n2COCCOC)c1C (stereo not given)	–	–	1e-05	ED50 [6]: inactive
CCSc1ccnc(C[S+]([O-])c2nc3ccccc3n2C(C)OC(C)=O)c1C (stereo in doubt; 19a)	–	2	–	–
CCSc1ccnc(C[S+]([O-])c2nc3ccccc3n2C(=O)OCc2ccc([N+](=O)[O-])cc2)c1C (stereo not given)	20	–	1.5e-06	inhibition [3]: 44%
CC(OC(=O)C(C)(C)C)n1c([S+]([O-])Cc2ccccn2)nc2ccccc21 (stereo in doubt; 30b) [listing 1 of 2 here]	–	–	–	inhibition [7]: 40%
COc1ccc2[nH]c([S+]([O-])Cc3ncc(C)c(OC)c3C)nc2c1 (stereo not given) [OMEPRAZOLE]	–	1	2e-07	ED50 (Rattus norvegicus): < 1 mg/kg
CCSc1ccnc(C[S+]([O-])c2nc3ccccc3n2CSC)c1C (stereo not given)	–	–	9e-05	ED50 [6]: inactive; IC50 [8]: Not Active
CCSc1ccnc(C[S+]([O-])c2nc3ccccc3n2COC(=O)C(C)(C)C)c1C (stereo not given)	–	5	5e-06	inhibition [9]: 30%
COc1c(C)cnc(C[S+]([O-])c2nc3ccccc3n2CCN2CCOCC2)c1C (stereo not given)	1000	–	7e-05	ED50 [6]: inactive
CCSc1ccnc(C[S+]([O-])c2nc3ccccc3n2COC(=O)c2ccccc2)c1C (stereo not given)	–	–	1.5e-06	inhibition [7]: 30%; IC50 [10]: Not Active
CCSc1ccnc(C[S+]([O-])c2nc3ccccc3n2C(=O)OC(C)(C)C(Cl)(Cl)Cl)c1C (stereo not given)	10	–	5e-05	ED50 [11]: inactive
CC(OC(=O)c1ccccc1)n1c([S+]([O-])Cc2ccccn2)nc2ccccc21 (stereo in doubt; 29b)	–	–	–	ID50 (Oryctolagus cuniculus [1]): inactive; inhibition [7]: 35%
[O-][N+]1(Cn2c(SCc3ccccn3)nc3ccccc32)CCOCC1	–	–	–	ED50 [6]: inactive; ID50 (Oryctolagus cuniculus [12]): inactive
COc1c(C)cnc(C[S+]([O-])c2nc3ccccc3[nH]2)c1C (stereo not given)	20	–	2e-07	–
CCSc1ccnc(C[S+]([O-])c2nc3ccccc3[nH]2)c1C (stereo not given) [DISUPRAZOLE]	20	1	1e-07	ED50 (Rattus norvegicus): < 1 mg/kg
CCSc1ccnc(C[S+]([O-])c2nc3ccccc3n2COC)c1C (stereo not given)	–	–	–	ED50 [6]: inactive; ID50 (Oryctolagus cuniculus [4]; Stomach): inactive
CCSc1ccnc(C[S+]([O-])c2nc3ccccc3n2CCN2CCCCC2)c1C (stereo not given)	30	–	2e-05	ED50 [6]: inactive
CC(OC(=O)C(C)(C)C)n1c([S+]([O-])Cc2ccccn2)nc2ccccc21 (stereo in doubt; 30a)	–	–	–	ID50 (Oryctolagus cuniculus [1]): inactive; inhibition [7]: 32%
Cn1c([S+]([O-])Cc2ccccn2)nc2ccccc21 (stereo not given)	–	–	0.001	inhibition [13]: 18%; ED50 [6]: inactive

SMILES	IC50 [2] [µM]	ED50 [5] [mg/kg]	ID50 (Oryctolagus cuniculus [4]) [M]	further results
CCSc1ccnc(CSc2nc3ccccc3n2CC2CO2)c1C (stereo not given)	–	–	8e-05	ED50 [6]: inactive
CC(OC(=O)C(C)(C)C)n1c([S+]([O-])Cc2ccccn2)nc2ccccc21 (stereo in doubt; 30b) [listing 2 of 2 here]	–	–	2e-05	–
CCCCCCCCOC(=O)n1c([S+]([O-])Cc2nccc(SCC)c2C)nc2ccccc21 (stereo not given)	–	–	1e-05	–
CCSc1ccnc(C[S+]([O-])c2nc3ccccc3n2CSc2ccccc2)c1C (stereo not given)	> 1000	–	8e-06	ED50 [6]: inactive
c1ccc(CSc2nc3ccccc3n2CN2CCOCC2)nc1	–	–	–	ED50 [6]: inactive; ID50 (Oryctolagus cuniculus [12]): inactive
CCSc1ccnc(C[S+]([O-])c2nc3ccccc3n2C(C)OC(C)=O)c1C (stereo in doubt; 19b)	–	2	–	–
CC(=O)OCn1c(SCc2nccc3c2CCC[S+]3[O-])nc2ccccc21 (stereo not given)	–	–	–	ED50 [14]: inactive
CC(OC(=O)c1ccccc1)n1c([S+]([O-])Cc2ccccn2)nc2ccccc21 (stereo in doubt; 29a) [listing 2 of 2 here]	–	–	–	inhibition [7]: 27%
[O-][S+](Cc1ccccn1)c1nc2ccccc2n1CCN1CCOCC1 (stereo not given)	–	–	–	ID50 (Oryctolagus cuniculus [12]): inactive
CC(=O)OC(C)n1c([S+]([O-])Cc2ccccn2)nc2ccccc21 (stereo in doubt; 18a)	–	–	–	ID50 (Oryctolagus cuniculus [1]): inactive
CCOC(=O)n1c([S+]([O-])Cc2nccc(SCC)c2C)nc2ccccc21 (stereo not given)	20	–	2e-06	inhibition [3]: 61%
CCOC(C)n1c([S+]([O-])Cc2nccc(SCC)c2C)nc2ccccc21 (stereo not given)	200	1.5	5e-07	–
CCOCCn1c([S+]([O-])Cc2nccc(SCC)c2C)nc2ccccc21 (stereo not given)	1000	–	2e-06	ED50 [6]: inactive
c1ccc(CSc2nc3ccccc3n2CCN2CCOCC2)nc1	–	–	–	ED50 [6]: inactive; ID50 (Oryctolagus cuniculus [12]): inactive
CCSc1ccnc(C[S+]([O-])c2nc3ccccc3n2C(=O)Oc2ccccc2)c1C (stereo not given)	20	5	1.5e-06	–
CCSc1ccnc(C[S+]([O-])c2nc3ccccc3n2C(=O)OC(C)C)c1C (stereo not given)	–	10	1.5e-05	–
CCSc1ccnc(C[S+]([O-])c2nc3ccccc3n2C(=O)OCC(C)C)c1C (stereo not given)	5	5	4e-06	–
CCSc1ccnc(C[S+]([O-])c2nc3ccccc3n2C(=O)OCCCl)c1C (stereo not given)	10	–	2e-06	inhibition [3]: 40%
CCOC(C)n1c([S+]([O-])Cc2ncc(C)c(OC)c2C)nc2ccccc21 (stereo not given)	1500	1	1e-06	–
C=COC(=O)n1c([S+]([O-])Cc2nccc(SCC)c2C)nc2ccccc21 (stereo not given)	30	10	1.5e-06	–

Source: ChEMBL document CHEMBL1125618, “Studies on (H(+)-K+)-ATPase inhibitors of gastric acid secretion. Prodrugs of 2-[(2-pyridinylmethyl)sulfinyl]benzimidazole proton-pump inhibitors” (J Med Chem, 1991)
